Data on 6 molecules can be found in PMC11984575 (Neurobiology of Pain, 2025).

The test system of series [1] is rat NaV1.8 channels. The note with it: cited from earlier work; for potency in rats: ref Gilchrist et al., 2024, Osteen et al., 2025.
Series [2] relates to rat SNL model. The note with it: cited from earlier work.
In series [3] the test system is NaV1.8. The note with it: blocks more current as stimulation rate increases; ref Payne et al., 2015; cited from earlier work.
Series [4] deals with humanized NaV1.8 rats. Description: CFA-induced thermal hyperalgesia. It is filed as in vivo, rat. The following applies: one hour post dosing; for hind paw withdrawal latency vs vehicle (thermal hyperalgesia): 24 h after CFA. In outline: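 Male humanized NaV1.8 rats; baseline Hargreaves latency as mean of two trials, 20 s cutoff. CFA (50 μL, 1 mg/mL) given intraplantar into mid-plantar hind paw; latencies retested at 24 h. Rats then randomized to PO vehicle or test compound (1 or 10 mg/kg), or diclofenac 80 mg/kg ip. Latency read 1 h post-dose; blinded; n = 20/group; two-way ANOVA with Bonferroni; mean ± SD.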

Series [5] deals with human NaV1.9 (Homo sapiens, UniProt Q9UI33). Description: Automated patch clamp. It is filed as cell-based. On the technique in general: In patch-clamp work, channel activity is measured electrically.
The target of series [6] is Chimera A: NaV1.5(1–770) – NaV1.8(719–751) – NaV1.5(804–2015) (Homo sapiens, UniProt Q14524+Q9Y5Y9). Description: QPatch II sodium currents of chimeric NaV channel in FS-293 HEK cells. It is filed as cell-based. The method in brief: (§1)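 Chimeric NaV1.5/NaV1.8 constructs electroporated into FS-293 HEK cells; currents recorded on QPatch II. External (mM): 150 NaCl, 5 KCl, 2 CaCl2, 1 MgCl2, 10 HEPES, 12 dextrose, pH 7.3 (NaOH), 330 Osm. Steps from −90 to +10 mV; IC50 by non-linear regression, bounds 0–1, Hill slope free.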

Series [7] is described as follows: Rat plasma protein binding. It is filed as in vitro ADME.
For series [8], the system named is humanized NaV1.8 rats. Description: Spinal nerve ligation. The note with it: one-hour post-dosing. It is filed as in vivo, rat. The method in brief:
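Male humanized NaV1.8 rats; baseline von Frey PWT (Up-Down, plantar) <9 g excluded. Under isoflurane, L6 transverse process removed; L5 spinal nerve tightly ligated and cut. After 1 week, PWT >6 g excluded. Day 1: PO vehicle (10 % Tween 80) or 10 mg/kg; after 4-day washout and reassessment, PO vehicle or 1 mg/kg. PWT read 1 h post-dose; blinded; mixed-effects model, Bonferroni; mean ± SD.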

Series [9] can be described thus: Total plasma exposure in CFA and SNL studies. It is filed as in vivo, rat. The following applies: for Total plasma exposure: SNL study, approximately 1-hour post-dosing; for concentration at 4 h: rat, plasma, po. In outline: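 Tail-vein blood for total plasma levels after PO test compound (1 or 10 mg/kg): in CFA rats at 4 h post-dose, in SNL rats right after mechanical testing, about 1 h post-dose.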

Series [10] addresses human NaV1.1 (Homo sapiens, UniProt P35498). Description: Automated patch clamp. It is filed as cell-based.
In series [11] the test system is all other recombinant human NaV channel isoforms. The following applies: highest concentrations tested (30–34 uM); ref Vardigan et al., 2024; cited from earlier work.
The target of series [12] is Chimera 1: NaV1.5(1–711) – NaV1.8(660–890) – NaV1.5(940–2015) (Homo sapiens, UniProt Q14524+Q9Y5Y9). Description: QPatch II sodium currents of chimeric NaV channel in FS-293 HEK cells. It is filed as cell-based. The method in brief:
as §1

Series [13] relates to wild-type Sprague-Dawley rats. As to the kind of experiment: Capsaicin nocifensive behavior. The note with it: 10 mg/kg PO, 1 h before capsaicin. It is filed as in vivo, rat. In outline: (§2)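 Male rats, humanized or wild-type Sprague-Dawley, acclimated to chamber twice beforehand and 15 min on test day. Test compound given PO 1 h before intradermal capsaicin (25 μL, 0.01 %, in ethanol/Tween80/saline 20:7:73) into left hind paw. Flinches counted over 5 min; blinded, randomized order. Wild-type: n = 10/group, Student's t-test. Humanized dose-response: per-animal % inhibition of vehicle mean fitted against unbound plasma level (tail-vein blood post-test) for in vivo IC50.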

In series [14] the target is Chimera 2: NaV1.8(1–399) – NaV1.5(416–1199) – NaV1.8(1148–1956) (Homo sapiens, UniProt Q14524+Q9Y5Y9). As to the kind of experiment: QPatch II sodium currents of chimeric NaV channel in FS-293 HEK cells. It is filed as cell-based. The following applies: VSDII of NaV1.5 swapped into NaV1.8. The method in brief: as §1
Series [15] deals with T1, human NaV1.8 (Homo sapiens, UniProt Q9Y5Y9). It is filed as cell-based.
T1 sequence (Q9Y5Y9 whole entry): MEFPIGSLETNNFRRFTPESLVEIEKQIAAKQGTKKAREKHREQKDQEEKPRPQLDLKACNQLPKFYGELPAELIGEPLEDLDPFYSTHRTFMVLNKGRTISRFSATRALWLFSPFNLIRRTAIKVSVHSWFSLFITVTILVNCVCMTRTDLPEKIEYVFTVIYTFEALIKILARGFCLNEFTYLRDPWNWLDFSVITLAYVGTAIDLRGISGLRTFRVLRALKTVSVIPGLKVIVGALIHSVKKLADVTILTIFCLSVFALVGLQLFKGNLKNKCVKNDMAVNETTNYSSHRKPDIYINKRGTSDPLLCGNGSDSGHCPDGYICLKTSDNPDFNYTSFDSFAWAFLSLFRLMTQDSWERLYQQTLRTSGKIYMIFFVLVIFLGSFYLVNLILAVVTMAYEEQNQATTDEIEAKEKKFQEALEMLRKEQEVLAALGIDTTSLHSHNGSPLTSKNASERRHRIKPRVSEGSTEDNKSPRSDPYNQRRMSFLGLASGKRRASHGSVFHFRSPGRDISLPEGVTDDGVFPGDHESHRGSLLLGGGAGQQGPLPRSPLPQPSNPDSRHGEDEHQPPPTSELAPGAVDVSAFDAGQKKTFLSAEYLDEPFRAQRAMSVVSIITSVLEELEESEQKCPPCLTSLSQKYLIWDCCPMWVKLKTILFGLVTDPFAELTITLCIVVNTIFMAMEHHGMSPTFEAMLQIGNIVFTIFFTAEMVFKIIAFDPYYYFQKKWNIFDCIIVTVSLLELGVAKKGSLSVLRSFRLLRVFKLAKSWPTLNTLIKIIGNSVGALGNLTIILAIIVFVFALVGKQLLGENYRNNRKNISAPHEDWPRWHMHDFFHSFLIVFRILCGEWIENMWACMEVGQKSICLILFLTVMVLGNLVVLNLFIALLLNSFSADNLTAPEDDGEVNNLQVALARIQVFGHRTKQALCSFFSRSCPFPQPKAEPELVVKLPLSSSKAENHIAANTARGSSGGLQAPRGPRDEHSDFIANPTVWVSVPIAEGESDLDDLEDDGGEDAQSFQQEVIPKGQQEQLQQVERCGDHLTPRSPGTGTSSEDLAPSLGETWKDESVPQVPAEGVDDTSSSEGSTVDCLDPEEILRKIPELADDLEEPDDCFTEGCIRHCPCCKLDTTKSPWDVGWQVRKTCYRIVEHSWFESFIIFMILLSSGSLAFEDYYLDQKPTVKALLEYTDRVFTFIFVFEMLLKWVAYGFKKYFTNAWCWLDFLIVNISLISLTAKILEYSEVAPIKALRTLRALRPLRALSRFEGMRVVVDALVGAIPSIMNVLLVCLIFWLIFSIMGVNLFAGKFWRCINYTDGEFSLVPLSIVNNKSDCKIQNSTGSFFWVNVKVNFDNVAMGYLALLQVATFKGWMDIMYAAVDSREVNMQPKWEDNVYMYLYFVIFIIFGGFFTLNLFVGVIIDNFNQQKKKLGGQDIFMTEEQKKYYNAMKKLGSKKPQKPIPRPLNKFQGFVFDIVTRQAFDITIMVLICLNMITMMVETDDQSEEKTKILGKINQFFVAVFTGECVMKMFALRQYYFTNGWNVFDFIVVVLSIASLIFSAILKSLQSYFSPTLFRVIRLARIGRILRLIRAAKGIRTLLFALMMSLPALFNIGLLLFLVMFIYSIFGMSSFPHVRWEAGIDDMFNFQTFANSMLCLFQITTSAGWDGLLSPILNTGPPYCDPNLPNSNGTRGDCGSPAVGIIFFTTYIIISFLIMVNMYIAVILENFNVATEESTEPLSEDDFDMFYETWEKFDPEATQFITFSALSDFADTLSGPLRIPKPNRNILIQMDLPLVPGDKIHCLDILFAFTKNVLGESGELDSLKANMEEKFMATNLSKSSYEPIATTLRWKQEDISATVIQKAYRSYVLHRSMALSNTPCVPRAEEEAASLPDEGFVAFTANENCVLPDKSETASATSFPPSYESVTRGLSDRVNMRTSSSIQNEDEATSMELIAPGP
For series [16], the system named is humanized NaV1.8 rats. Description: Capsaicin nocifensive behavior. It is filed as in vivo, rat. In outline: as §2
In series [17] the target is human NaV1.6 (Homo sapiens, UniProt Q9UQD0). Description: Automated patch clamp. It is filed as cell-based.
The target of series [18] is human NaV1.3 (Homo sapiens, UniProt Q9NY46). Description: Automated patch clamp. It is filed as cell-based.
Series [19] deals with human NaV1.5 (Homo sapiens, UniProt Q14524). As to the kind of experiment: Automated patch clamp. It is filed as cell-based.
Series [20] has as its target human NaV1.4 (Homo sapiens, UniProt P35499). As to the kind of experiment: Automated patch clamp. It is filed as cell-based. The following applies: vs human NaV1.8.
For series [21], the target named is T1, human NaV1.8. As to the kind of experiment: Automated patch clamp. It is filed as cell-based. The note with it: train of 10 pulses at 1 Hz vs first pulse.
The target of series [22] is Chimera B: NaV1.8(1–718) – NaV1.5(771–803) – NaV1.8(752–1956) (Homo sapiens, UniProt Q14524+Q9Y5Y9). As to the kind of experiment: QPatch II sodium currents of chimeric NaV channel in FS-293 HEK cells. It is filed as cell-based. The following applies: VSDIIS3 of NaV1.5 in NaV1.8. In outline:
as §1

In series [23] the target is rodent NaV1.8 channel (Rattus norvegicus, UniProt Q62968). It is filed as cell-based.
Series [24] concerns the target human NaV1.7 (Homo sapiens, UniProt Q15858). Description: Automated patch clamp. It is filed as cell-based.
For series [25], the target named is human NaV1.2 (Homo sapiens, UniProt Q99250). As to the kind of experiment: Automated patch clamp. It is filed as cell-based.

By IC50 is commonly meant the concentration at which inhibition is half-maximal. By fraction unbound is commonly meant the share of the substance not bound to proteins or other matrix. A high value points to much free substance.

“Also recorded” adds a separate entry of the source. Bounds are passed on as bounds.

Sequence of Chimera B: NaV1.8(1–718) – NaV1.5(771–803) – NaV1.8(752–1956) (Q9Y5Y9 1-718 limits assumed, change not shown): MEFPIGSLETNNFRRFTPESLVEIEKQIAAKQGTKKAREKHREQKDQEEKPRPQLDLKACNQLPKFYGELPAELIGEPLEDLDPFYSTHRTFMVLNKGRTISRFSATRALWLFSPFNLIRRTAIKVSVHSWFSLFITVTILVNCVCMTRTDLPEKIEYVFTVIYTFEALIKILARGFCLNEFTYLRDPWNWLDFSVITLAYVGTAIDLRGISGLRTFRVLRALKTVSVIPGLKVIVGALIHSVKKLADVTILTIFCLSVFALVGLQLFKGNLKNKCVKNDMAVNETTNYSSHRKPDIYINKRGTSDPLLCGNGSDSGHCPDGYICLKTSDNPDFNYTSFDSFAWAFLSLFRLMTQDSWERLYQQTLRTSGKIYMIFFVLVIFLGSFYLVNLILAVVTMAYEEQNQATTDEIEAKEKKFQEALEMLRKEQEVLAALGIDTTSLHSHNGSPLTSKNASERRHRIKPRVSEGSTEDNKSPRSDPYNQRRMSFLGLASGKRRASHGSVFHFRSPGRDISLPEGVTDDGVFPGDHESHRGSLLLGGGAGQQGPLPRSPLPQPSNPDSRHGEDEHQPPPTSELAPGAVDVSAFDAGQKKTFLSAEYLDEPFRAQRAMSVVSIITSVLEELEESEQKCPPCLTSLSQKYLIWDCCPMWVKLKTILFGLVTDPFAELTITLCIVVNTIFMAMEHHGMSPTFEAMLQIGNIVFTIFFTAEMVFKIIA
Sequence of Chimera B: NaV1.8(1–718) – NaV1.5(771–803) – NaV1.8(752–1956) (Q14524 771-803 limits assumed, change not shown): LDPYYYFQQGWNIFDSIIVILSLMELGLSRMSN
Sequence of Chimera B: NaV1.8(1–718) – NaV1.5(771–803) – NaV1.8(752–1956) (Q9Y5Y9 752-1956 limits assumed, change not shown): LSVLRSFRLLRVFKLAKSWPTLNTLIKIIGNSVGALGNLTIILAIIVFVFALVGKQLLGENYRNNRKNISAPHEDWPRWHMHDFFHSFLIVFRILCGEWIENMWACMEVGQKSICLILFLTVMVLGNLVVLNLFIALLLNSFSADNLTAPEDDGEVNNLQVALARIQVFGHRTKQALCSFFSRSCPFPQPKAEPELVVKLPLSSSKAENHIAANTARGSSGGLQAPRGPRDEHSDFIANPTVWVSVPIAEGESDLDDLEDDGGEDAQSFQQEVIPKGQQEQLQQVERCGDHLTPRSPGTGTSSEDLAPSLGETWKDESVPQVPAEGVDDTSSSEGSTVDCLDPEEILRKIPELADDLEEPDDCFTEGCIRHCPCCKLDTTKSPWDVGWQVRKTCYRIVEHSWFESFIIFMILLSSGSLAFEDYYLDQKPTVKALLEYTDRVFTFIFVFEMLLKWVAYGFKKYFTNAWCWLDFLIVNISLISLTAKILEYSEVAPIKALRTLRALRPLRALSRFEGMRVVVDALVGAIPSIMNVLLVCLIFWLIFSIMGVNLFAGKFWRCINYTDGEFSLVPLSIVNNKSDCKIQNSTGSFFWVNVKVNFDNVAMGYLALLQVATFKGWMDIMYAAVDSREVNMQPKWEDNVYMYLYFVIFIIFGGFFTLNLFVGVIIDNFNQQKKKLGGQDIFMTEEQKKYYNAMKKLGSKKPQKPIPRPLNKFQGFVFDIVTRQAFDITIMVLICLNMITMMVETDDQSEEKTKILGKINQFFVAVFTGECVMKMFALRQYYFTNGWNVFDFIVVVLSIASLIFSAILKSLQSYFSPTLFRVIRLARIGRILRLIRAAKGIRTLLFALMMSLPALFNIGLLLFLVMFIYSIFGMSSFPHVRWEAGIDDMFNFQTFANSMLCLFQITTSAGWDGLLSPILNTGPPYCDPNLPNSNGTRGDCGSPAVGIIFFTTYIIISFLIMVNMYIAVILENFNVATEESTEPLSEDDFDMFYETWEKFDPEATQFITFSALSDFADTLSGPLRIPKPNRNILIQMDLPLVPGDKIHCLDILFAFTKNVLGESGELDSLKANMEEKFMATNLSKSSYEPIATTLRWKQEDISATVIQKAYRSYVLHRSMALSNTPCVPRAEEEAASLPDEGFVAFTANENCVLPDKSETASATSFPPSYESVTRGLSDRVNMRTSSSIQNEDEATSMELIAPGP

With `COc1c([C@H]2[C@H](C(=O)Nc3ccnc(C(N)=O)c3)O[C@@](C)(C(F)(F)F)[C@H]2C)ccc(F)c1F` [VX-548], the potency in rats result in series [1] is “reduced potency in rats”.
Consider `CNC(=O)c1ccc(-c2cc(Cl)cc(Cl)c2Cl)c(N)n1` [PF-01247324], for which the “neuropathic pain in rat SNL model” value in series [2] (rat, ref Payne et al., 2015) was “reversed neuropathic pain in the rat SNL model”. Moreover, the frequency dependency result in [3] is “demonstrates frequency dependency”.
In the case of `O=C(O)Cc1ccccc1Nc1c(Cl)cccc1Cl` [Diclofenac, reference compound], in series [4] (80 mg/kg intraperitoneal, positive control), the “thermal hyperalgesia vs vehicle” value is reported as “reversed thermal hyperalgesia”.
Turning to `Cc1ccc(C(=O)Nc2ccnc(S(N)(=O)=O)c2)c(N2CCCC(F)(F)CC2)n1` [MSD199, 2-(4,4-difluoroazepan-1-yl)-6-methyl-N-(2-sulfamoylpyridin-4-yl)-nicotinamide], the IC50 in series [5] was more than 33 µM; in series [6], 0.0086 µM; in series [10], more than 33.6 µM; in series [12] it was 0.0011 µM; in series [15], 0.0056 µM; in [17] it was more than 33.6 µM. Besides, the IC50 in series [18] is more than 33.6 µM; in series [19] it was more than 33.6 µM; in [23], 4.83 µM; in series [24], more than 33.6 µM; in series [25], more than 33.6 µM. In addition, the fraction unbound in series [7] is 0.15. The entries for the “paw withdrawal thresholds vs vehicle (mechanical allodynia)” value in [8] (1 mg/kg PO) and in series [8] (10 mg/kg PO) were “no significant antiallodynic effects; also recorded: did not significantly alter paw withdrawal thresholds” and “demonstrated significant antiallodynic effects; also recorded: significant reversal of mechanical allodynia”, respectively. Further, the Total plasma exposure is on record as 73.06 ± 4.71 nM in series [9] (1 mg/kg PO) and 1117 ± 84.19 nM in [9] (10 mg/kg PO). In addition, the concentration at 4 h is 20.1 ± 5.1 nM in series [9] (1 mg/kg) and 199 ± 27.3 nM in series [9] (10 mg/kg). For the same molecule, the “inhibition of all other recombinant human NaV channel isoforms” value in [11] is recorded as “no inhibition”. Besides, the “effect on capsaicin-induced nocifensive behavior” value is given as “had no effect; also recorded: no observable impact” in [13] and “significantly blocked” in series [16] (10 mg/kg PO, 1 h before capsaicin (Fig. 2B), 10 mg/kg). The “sodium current inhibition, Chimera 2” value in series [14] is reported as “disruption of sodium current inhibition”. For the same molecule, the “nocifensive responses vs vehicle, dose-response” value in series [16] (1 mg/kg PO (Fig. 2C)), in series [16] (3 mg/kg PO (Fig. 2C)) and in series [16] (10 mg/kg PO (Fig. 2C)) was “significantly lower than vehicle” in each case. Besides, the “hind paw withdrawal latency vs vehicle (thermal hyperalgesia)” value in [4] (1 mg/kg PO) is given as “but not at 1 mg/kg, significantly increased”; in series [4] (10 mg/kg PO), “significantly increased”. Also, the “selectivity over recombinant human NaV1.4 channel” value in series [20] is given as approximately 2000 fold. Further, in series [21], the frequency dependency result is recorded as “does not display frequency dependency”. In addition, in [22], the “potency, Chimera B” value was “abolished the potency”.
As for `Cc1cc(F)ccc1Oc1ncc(C(F)(F)F)cc1C(=O)Nc1cccc([S@](C)(=N)=O)c1` [LTGO-33], in series [1], the potency in rats result is “reduced potency in rats”.
On to `COc1cc(NC(=O)c2ccc(-c3ccc(Cl)cc3)o2)cc(OC)c1` [Molecule A-803467], for which the SNL-induced mechanical allodynia result in series [2] (rodents, ref Jarvis et al., 2007) is “demonstrated reversal of SNL-induced mechanical allodynia”. Besides, the “potency in wildtype rodents” value in [1] (ref Jarvis et al., 2007) was “exhibited reduced potency in wildtype rodents”.
